Article PMC10061536 (ACS Omega, 2023)

How the values were obtained:
[1] = DPPH radical scavenging assay; details: for IC50: read-out: IC50 (mM ± SEM), DPPH scavenged by 50%; for percentage antioxidant potential: at tested concentrations, IC50 not calculated
How it was run: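 Radical scavenging of DPPH by the test compound, with ascorbic acid as the reference.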

[2] = system: α-amylase; assay: α-Amylase inhibition assay; type: biochemical; details: for IC50: read-out: IC50 ± SEM, α-amylase inhibition
[3] = molecular target: Bovine serum albumin (BSA)-glucose model (Bos taurus, UniProt P02769); assay: In vitro anti-glycation assay, BSA-glucose model; type: biochemical; details: for inhibition at 100 ppm / inhibition at 200 ppm / inhibition at 400 ppm / inhibition at 600 ppm / inhibition at 800 ppm / inhibition at 1000 ppm: read-out: % age antiglycation inhibition
Bovine serum albumin (BSA)-glucose model, sequence (P02769 25-607): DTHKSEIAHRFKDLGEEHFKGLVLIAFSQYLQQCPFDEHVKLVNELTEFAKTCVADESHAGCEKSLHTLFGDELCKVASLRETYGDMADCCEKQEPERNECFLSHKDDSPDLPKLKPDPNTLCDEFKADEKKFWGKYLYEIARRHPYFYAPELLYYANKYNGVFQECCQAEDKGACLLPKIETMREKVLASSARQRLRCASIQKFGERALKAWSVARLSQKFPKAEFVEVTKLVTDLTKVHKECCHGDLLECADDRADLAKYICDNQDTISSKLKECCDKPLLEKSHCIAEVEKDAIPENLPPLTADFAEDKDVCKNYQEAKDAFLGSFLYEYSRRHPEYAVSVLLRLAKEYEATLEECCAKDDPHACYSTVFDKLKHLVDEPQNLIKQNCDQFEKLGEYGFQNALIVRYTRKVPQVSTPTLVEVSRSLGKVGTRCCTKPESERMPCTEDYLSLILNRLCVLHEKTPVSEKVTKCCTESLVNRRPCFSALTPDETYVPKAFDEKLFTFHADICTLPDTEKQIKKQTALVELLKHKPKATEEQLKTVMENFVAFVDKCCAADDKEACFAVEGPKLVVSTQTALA
How it was run: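 Glycation is read by measuring the fluorescence of glycated products on a spectrofluorometer.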

Row | Structure (SMILES) | IC50 [1] [mM] | % age α-amylase inhibition ([2]; 1 μM) [%] | % age α-amylase inhibition ([2]; 5 μM) [%] | % age α-amylase inhibition ([2]; 10 μM) [%] | IC50 [2] [µM] | inhibition at 100 ppm [3] [%] | inhibition at 200 ppm [3] [%] | inhibition at 400 ppm [3] [%] | inhibition at 600 ppm [3] [%] | inhibition at 800 ppm [3] [%] | inhibition at 1000 ppm [3] [%] | IC50 [3] [µM] | % age antioxidant potential ([1]; 3 mM) [%] | % age antioxidant potential ([1]; 6 mM) [%] | % age antioxidant potential ([1]; 9 mM) [%] | % age antioxidant potential ([1]; 12 mM) [%] | % age antioxidant potential ([1]; 15 mM) [%] | percentage antioxidant potential [1]
1 | COc1cc(Br)c(C=NNc2nc(-c3ccc(F)cc3)cs2)cc1OC [3a, 2-(2-(2-Bromo-4,5-dimethoxybenzylidene)hydrazinyl)-4-(4-fluorophenyl)thiazole] | 12.39 ± 0.1 | 35.96 | 51.11 | 69.11 | 6.41 ± 0.09 | 80.9 | 82.1 | 84.8 | 85.9 | 87 | 89.9 |  | 0.00 | 18.82 | 32.72 | 47.58 | 67.95 | 
2 | CC(CCc1ccccc1)=NNc1nc(-c2ccc(F)cc2)cs1 [3c, 4-(4-Fluorophenyl)-2-(2-(4-phenylbutan-2-ylidene)hydrazinyl)thiazole] | 11.4 ± 0.12 | 30.03 | 45.41 | 58.12 | 7.52 ± 0.05 | 67.6 | 68.9 | 69.7 | 75.7 | 77.9 | 81.6 |  | 0.00 | 11.13 | 34.28 | 57.51 | 73.34 | 
3 | Fc1ccc(-c2csc(NN=Cc3ccc(C(F)(F)F)cc3)n2)cc1 [3d, 4-(4-Fluorophenyl)-2-(2-(4-(trifluoromethyl)benzylidene)hydrazinyl)thiazole] | 10.68 ± 0.08 | 36.97 | 49.93 | 62.35 | 6.92 ± 0.12 | 87.4 | 87.9 | 89 | 89.5 | 90.9 | 92.3 |  | 23.48 | 34.45 | 45.32 | 56.39 | 63.78 | 
4 | Cc1ccc(C=NNc2nc(-c3ccc(F)cc3)cs2)o1 [3e, 4-(4-Fluorophenyl)-2-(2-((5-methylfuran-2-yl)methylene)hydrazinyl)thiazole] |  | 30.06 | 41.20 | 57.45 | 7.77 ± 0.01 | 68.7 | 69.7 | 70.7 | 71.8 | 72.8 | 73.7 |  | 0.00 | 8.26 | 19.32 | 44.74 | 49.04 | less than 50%
5 | CC(=NNc1nc(-c2ccc(F)cc2)cs1)c1cccc(Br)c1 [3f, 2-(2-(1-(3-Bromophenyl)ethylidene)hydrazinyl)-4-(4-fluorophenyl)thiazole] |  | 34.92 | 51.68 | 62.28 | 6.88 ± 0.16 | 84.1 | 86.7 | 87.3 | 88 | 90.4 | 91.3 |  | 0.00 | 0.00 | 19.48 | 28.70 | 40.73 | less than 50%
6 | CC(=NNc1nc(-c2ccc(F)cc2)cs1)c1ccc(F)cc1 [3g, 4-(4-Fluorophenyl)-2-(2-(1-(4-fluorophenyl)ethylidene)hydrazinyl)thiazole] |  | 38.00 | 49.56 | 62.75 | 6.9 ± 0.23 | 24.3 | 34.6 | 48.8 | 54.3 | 66.6 | 74.6 | 1770 | 0.00 | 0.00 | 0.00 | 0.00 | 8.45 | less than 50%
7 | Fc1ccc(-c2csc(NN=Cc3cccc(C(F)(F)F)c3)n2)cc1 [3i, 4-(4-Fluorophenyl)-2-(2-(3-(trifluoromethyl)benzylidene)hydrazinyl)thiazole] |  | 38.90 | 51.09 | 64.58 | 6.7 ± 0.08 | 88 | 88.5 | 89.1 | 90 | 91.2 | 92.2 |  | 0.00 | 8.64 | 18.87 | 32.26 | 46.53 | less than 50%
8 | C[C@H]1O[C@H](O[C@H]2[C@H](O)[C@@H](O)[C@@H](O[C@H]3[C@H](O)[C@@H](O)C(O)O[C@@H]3CO)O[C@@H]2CO)[C@H](O)[C@@H](O)[C@@H]1N[C@H]1C=C(CO)[C@@H](O)[C@H](O)[C@H]1O (stereo partly shown) [acarbose, reference compound] |  | 53.42 | 66.81 | 74.77 |  |  |  |  |  |  |  |  |  |  |  |  |  | 
9 | O=C1O[C@H]([C@@H](O)CO)C(O)=C1O [ascorbic acid, reference compound] | 7.18 ± 0.01 |  |  |  |  |  |  |  |  |  |  |  | 52.34 | 61.01 | 74.41 | 81.85 | 84.92 | 

The next lines start with results.

Row | IC50 [1] [mM] | % age α-amylase inhibition ([2]; 1 μM) [%] | % age α-amylase inhibition ([2]; 5 μM) [%] | % age α-amylase inhibition ([2]; 10 μM) [%] | IC50 [2] [µM] | inhibition at 100 ppm [3] [%] | inhibition at 200 ppm [3] [%] | inhibition at 400 ppm [3] [%] | inhibition at 600 ppm [3] [%] | inhibition at 800 ppm [3] [%] | inhibition at 1000 ppm [3] [%] | IC50 [3] [µM] | Structure (SMILES) | % age antioxidant potential ([1]; 3 mM) [%] | % age antioxidant potential ([1]; 6 mM) [%] | % age antioxidant potential ([1]; 9 mM) [%] | % age antioxidant potential ([1]; 12 mM) [%] | % age antioxidant potential ([1]; 15 mM) [%] | percentage antioxidant potential [1]
10 | 11.3 ± 0.14 | 31.95 | 51.54 | 62.71 | 6.87 ± 0.01 | 81.2 | 84.6 | 85.2 | 86.2 | 86.8 | 87.5 |  | Cc1ccc(C=NNc2nc(-c3ccc(F)cc3)cs2)c(Br)c1 [3b, 2-(2-(2-Bromo-4-methylbenzylidene)hydrazinyl)-4-(4-fluorophenyl)thiazole] | 8.77 | 23.69 | 36.38 | 53.65 | 69.82 | 
11 |  | 55.89 | 69.05 | 82.47 | 5.14 ± 0.03 | 50.9 | 56.5 | 65.5 | 68.4 | 69 | 70.7 |  | Oc1ccc(Cl)cc1C=NNc1nc(-c2ccc(F)cc2)cs1 [3h, 4-Chloro-2-((2-(4-(4-fluorophenyl)thiazol-2-yl)hydrazinylidene)methyl)phenol] | 0.00 | 0.00 | 0.00 | 8.78 | 23.25 | less than 50%
12 | 8.33 ± 0.08 | 29.58 | 42.23 | 54.03 | 8.07 ± 0.12 | 52.3 | 61.5 | 66.5 | 70.3 | 76.2 | 79.2 |  | CCOc1ccccc1C=NNc1nc(-c2ccc(F)cc2)cs1 [3j, 2-(2-(2-Ethoxybenzylidene)hydrazinyl)-4-(4-fluorophenyl)thiazole] | 18.18 | 45.90 | 62.07 | 75.45 | 78.51 | 
13 |  | 47.84 | 57.72 | 70.90 | 6.03 ± 0.04 | 87.4 | 87.9 | 88.8 | 89.2 | 90 | 91.6 |  | Fc1ccc(-c2csc(NN=Cc3ccccc3C(F)(F)F)n2)cc1 [3k, 4-(4-Fluorophenyl)-2-(2-(2-(trifluoromethyl)benzylidene)hydrazinyl)thiazole] | 0.00 | 14.08 | 21.05 | 30.92 | 48.28 | less than 50%
14 | 12.94 ± 0.01 | 37.06 | 49.08 | 61.72 | 7 ± 0.13 | 79.9 | 81.8 | 83 | 84.6 | 86.2 | 87.1 |  | COc1c(F)cccc1C=NNc1nc(-c2ccc(F)cc2)cs1 [3l, 2-(2-(3-Fluoro-2-methoxybenzylidene)hydrazinyl)-4-(4-fluorophenyl)thiazole] | 0.00 | 15.62 | 32.06 | 46.14 | 65.18 | 
